According to ChEMBL document CHEMBL2176996, “Synthesis and structure-affinity relationships of selective high-affinity 5-HT(4) receptor antagonists: application to the design of new potential single photon emission computed tomography tracers” (J Med Chem, 2012):
Activity calls are given as the source filed them. No cut-off for these calls is given here.

Assays:
[1] = biological target: 5-hydroxytryptamine receptor 4 (Cavia porcellus) (UniProt O70528); experiment: Displacement of [3H]GR113808 from 5HT4R in guinea pig striatal membranes at 10 nM; type: cell membranes; settings: Striatum, Membrane
Method in brief: (§1)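 Native 5-HT4R in male guinea pig striatal membranes (HEPES 50 mM pH 7.4); 600 µg membrane incubated in duplicate with [3H]GR 113808 at 0.1 nM final, 37 °C, 30 min; filtration on PEI-soaked GF/B filters, cold buffer washes.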

[2] = biological target: 5-hydroxytryptamine receptor 4 (Cavia porcellus) (UniProt O70528); experiment: Displacement of [3H]GR113808 from 5HT4R in guinea pig striatal membranes at 1 uM; type: cell membranes; settings: Striatum, Membrane; method in brief: as §1
[3] = biological target: 5-hydroxytryptamine receptor 4 (Cavia porcellus, UniProt O70528); experiment: Displacement of [3H]GR113808 from 5HT4R in guinea pig striatal membranes; type: cell membranes, Striatum, Membrane
[4] = biological target: 5-hydroxytryptamine receptor 6 (Homo sapiens, UniProt P50406); experiment: Binding affinity to human 5HT6 by Cerep protocol based assay
[5] = biological target: T1, 5-hydroxytryptamine receptor 1A (Homo sapiens, UniProt P08908); experiment: Binding affinity to human 5HT1A by Cerep protocol based assay
T1 sequence (P08908 whole entry): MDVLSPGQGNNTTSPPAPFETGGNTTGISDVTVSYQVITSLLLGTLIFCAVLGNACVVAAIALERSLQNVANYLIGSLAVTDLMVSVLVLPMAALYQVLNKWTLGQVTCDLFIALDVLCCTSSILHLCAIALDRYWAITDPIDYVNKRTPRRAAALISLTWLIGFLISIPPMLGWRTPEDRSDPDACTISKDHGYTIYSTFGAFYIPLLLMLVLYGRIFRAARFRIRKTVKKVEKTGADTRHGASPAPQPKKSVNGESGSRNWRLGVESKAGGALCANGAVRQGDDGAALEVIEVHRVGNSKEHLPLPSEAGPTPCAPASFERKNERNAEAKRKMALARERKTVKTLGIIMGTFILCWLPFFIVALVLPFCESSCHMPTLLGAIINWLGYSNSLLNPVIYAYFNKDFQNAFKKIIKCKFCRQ

[6] = biological target: 5-hydroxytryptamine receptor 2B (Homo sapiens, UniProt P41595); experiment: Binding affinity to human 5HT2B by Cerep protocol based assay
[7] = biological target: 5-hydroxytryptamine receptor 7 (Homo sapiens, UniProt P34969); experiment: Binding affinity to human 5HT7 by Cerep protocol based assay
[8] = biological target: T2, 5-hydroxytryptamine receptor 2C (Homo sapiens, UniProt P28335); experiment: Binding affinity to human 5HT2C by Cerep protocol based assay
T2 sequence (P28335 whole entry): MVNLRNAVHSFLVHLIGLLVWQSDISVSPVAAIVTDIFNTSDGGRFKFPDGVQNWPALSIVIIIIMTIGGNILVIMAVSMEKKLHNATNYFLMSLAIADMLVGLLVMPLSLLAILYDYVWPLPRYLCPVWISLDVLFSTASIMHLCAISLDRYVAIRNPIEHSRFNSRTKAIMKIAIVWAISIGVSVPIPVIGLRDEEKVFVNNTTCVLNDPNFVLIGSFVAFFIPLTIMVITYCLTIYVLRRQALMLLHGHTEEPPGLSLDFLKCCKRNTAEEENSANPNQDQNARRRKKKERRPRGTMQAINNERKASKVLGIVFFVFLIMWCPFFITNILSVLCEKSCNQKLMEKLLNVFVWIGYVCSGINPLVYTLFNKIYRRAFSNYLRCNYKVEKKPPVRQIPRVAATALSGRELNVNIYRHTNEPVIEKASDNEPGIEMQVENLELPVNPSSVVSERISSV

[9] = biological target: 5-hydroxytryptamine receptor 1B (Homo sapiens, UniProt P28222); experiment: Binding affinity to human 5HT1B by Cerep protocol based assay
[10] = biological target: 5-hydroxytryptamine receptor 1E (Homo sapiens, UniProt P28566); experiment: Binding affinity to human 5HT1E by Cerep protocol based assay
[11] = biological target: T3, 5-hydroxytryptamine receptor 3A (Homo sapiens, UniProt P46098); experiment: Binding affinity to human 5HT3 by Cerep protocol based assay
T3 sequence (P46098 whole entry): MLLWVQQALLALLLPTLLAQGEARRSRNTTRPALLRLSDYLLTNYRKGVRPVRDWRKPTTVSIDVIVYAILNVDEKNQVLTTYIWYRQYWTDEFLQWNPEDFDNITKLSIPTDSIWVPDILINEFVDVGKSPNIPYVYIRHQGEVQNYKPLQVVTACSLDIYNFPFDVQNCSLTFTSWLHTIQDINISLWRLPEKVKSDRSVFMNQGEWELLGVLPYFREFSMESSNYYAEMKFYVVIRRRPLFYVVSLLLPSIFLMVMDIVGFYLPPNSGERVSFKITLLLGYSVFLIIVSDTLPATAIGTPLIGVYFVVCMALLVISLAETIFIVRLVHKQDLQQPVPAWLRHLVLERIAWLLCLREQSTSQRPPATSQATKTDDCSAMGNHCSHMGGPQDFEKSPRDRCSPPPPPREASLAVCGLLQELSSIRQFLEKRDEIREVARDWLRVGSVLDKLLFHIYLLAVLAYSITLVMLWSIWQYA

[12] = biological target: T4, 5-hydroxytryptamine receptor 4 (Homo sapiens, UniProt Q13639); experiment: Displacement of radioligand from human 5HT4R by Cerep protocol based assay
[13] = biological target: 5-hydroxytryptamine receptor 5A (Homo sapiens, UniProt P47898); experiment: Binding affinity to human 5HT5A by Cerep protocol based assay
[14] = biological target: 5-hydroxytryptamine receptor 1D (Homo sapiens, UniProt P28221); experiment: Binding affinity to human 5HT1D by Cerep protocol based assay
[15] = biological target: 5-hydroxytryptamine receptor 2A (Homo sapiens, UniProt P28223); experiment: Binding affinity to human 5HT2A by Cerep protocol based assay
[16] = biological target: T4, 5-hydroxytryptamine receptor 4; experiment: Displacement of [3H]GR113808 from human recombinant 5HT4R expressed in HEK293T cells; type: cell-based, HEK-293T
[17] = biological target: T4, 5-hydroxytryptamine receptor 4
[18] = tested on: Mus musculus; experiment: In-vivo displacement of [125I]SB 207710 from 5HT4R in mouse olfactory tubercles at 50 ug/kg, iv by autoradiography; type: functional, organism-based; settings: Olfactory tubercle
Method in brief: (§2)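 One mouse dosed intravenously with saline carrying competitor at 50 µg/kg together with 30 µCi [125I]1 (146 Ci/mmol). CO2 sacrifice; 20 µm cryosections taken from 5-HT4R-rich regions (striatum, accumbens nucleus, olfactory tubercles), exposed overnight on phosphorimaging plates and scanned.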

[19] = biological target: 5-hydroxytryptamine receptor 4 (Rattus norvegicus) (UniProt Q62758); experiment: Displacement of [125I]SB 207710 from 5HT4R in rat brain cortex at 10 pM incubated for 30 mins by autoradiography; type: tissue-based
Method in brief: (§3)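 Frozen rat brain coronal sections (striatum/accumbens level) preincubated 5 min in 50 mM Tris-HCl pH 7.4, then incubated 30 min at room temperature with 100 pM [125I]1 plus competitor (1, 10, 100, 1000 pM). Three 5-min ice-cold buffer washes and a water dip, then drying; phosphorimaging after overnight exposure.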

[20] = biological target: 5-hydroxytryptamine receptor 4 (Rattus norvegicus) (UniProt Q62758); experiment: Displacement of [125I]SB 207710 from 5HT4R in rat brain cortex at 1 nM incubated for 30 mins by autoradiography; type: tissue-based; method in brief: as §3
[21] = tested on: Mus musculus; experiment: In-vivo displacement of [125I]SB 207710 from 5HT4R in mouse brain hemispheres at 50 ug/kg, iv by autoradiography; type: functional, organism-based; method in brief: as §2

T4 sequence (Q13639 whole entry): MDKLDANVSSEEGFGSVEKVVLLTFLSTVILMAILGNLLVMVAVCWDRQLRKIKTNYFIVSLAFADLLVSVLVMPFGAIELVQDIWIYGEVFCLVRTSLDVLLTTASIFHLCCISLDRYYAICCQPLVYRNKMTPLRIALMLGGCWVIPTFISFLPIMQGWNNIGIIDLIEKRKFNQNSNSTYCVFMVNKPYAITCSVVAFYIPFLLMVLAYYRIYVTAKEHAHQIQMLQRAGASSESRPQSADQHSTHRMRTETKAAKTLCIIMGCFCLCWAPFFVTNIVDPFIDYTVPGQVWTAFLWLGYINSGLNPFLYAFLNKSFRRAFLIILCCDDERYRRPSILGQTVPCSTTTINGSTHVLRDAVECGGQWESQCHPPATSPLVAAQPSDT
Chain of 5-hydroxytryptamine receptor 4 (Cavia porcellus) (O70528 whole entry): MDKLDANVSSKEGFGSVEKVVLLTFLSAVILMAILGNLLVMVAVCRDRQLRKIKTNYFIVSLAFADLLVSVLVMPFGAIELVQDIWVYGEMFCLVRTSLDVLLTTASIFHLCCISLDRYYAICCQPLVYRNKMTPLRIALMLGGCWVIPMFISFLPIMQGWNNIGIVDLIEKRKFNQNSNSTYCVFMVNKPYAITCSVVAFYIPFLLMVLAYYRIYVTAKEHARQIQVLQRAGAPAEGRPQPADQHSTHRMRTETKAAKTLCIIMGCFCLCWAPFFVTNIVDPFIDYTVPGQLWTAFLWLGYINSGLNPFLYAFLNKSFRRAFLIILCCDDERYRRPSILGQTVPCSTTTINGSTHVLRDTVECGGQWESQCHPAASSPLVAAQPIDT
Chain of 5-hydroxytryptamine receptor 4 (Cavia porcellus, UniProt O70528) (O70528 whole entry): as above
Chain of 5-hydroxytryptamine receptor 1D (P28221 whole entry): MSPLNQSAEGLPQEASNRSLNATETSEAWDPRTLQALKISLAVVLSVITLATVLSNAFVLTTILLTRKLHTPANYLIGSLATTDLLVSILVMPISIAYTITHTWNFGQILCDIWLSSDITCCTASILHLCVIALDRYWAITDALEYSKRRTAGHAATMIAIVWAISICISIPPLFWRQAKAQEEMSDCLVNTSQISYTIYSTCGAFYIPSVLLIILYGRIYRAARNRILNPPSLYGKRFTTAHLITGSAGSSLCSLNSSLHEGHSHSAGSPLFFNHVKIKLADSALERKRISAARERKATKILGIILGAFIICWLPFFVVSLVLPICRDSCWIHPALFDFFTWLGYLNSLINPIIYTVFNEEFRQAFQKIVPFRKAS
Chain of 5-hydroxytryptamine receptor 1B (P28222 whole entry): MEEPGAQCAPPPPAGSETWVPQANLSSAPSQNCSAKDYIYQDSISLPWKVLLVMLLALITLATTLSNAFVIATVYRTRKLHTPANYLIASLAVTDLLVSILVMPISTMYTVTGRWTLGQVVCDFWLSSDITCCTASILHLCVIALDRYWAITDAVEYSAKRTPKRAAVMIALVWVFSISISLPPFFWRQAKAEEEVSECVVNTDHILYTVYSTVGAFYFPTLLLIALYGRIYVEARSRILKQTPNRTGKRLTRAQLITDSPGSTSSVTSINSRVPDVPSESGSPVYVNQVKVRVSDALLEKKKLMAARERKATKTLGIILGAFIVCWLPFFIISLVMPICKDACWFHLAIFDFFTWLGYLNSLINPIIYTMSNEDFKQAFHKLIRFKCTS
Chain of 5-hydroxytryptamine receptor 7 (P34969 whole entry): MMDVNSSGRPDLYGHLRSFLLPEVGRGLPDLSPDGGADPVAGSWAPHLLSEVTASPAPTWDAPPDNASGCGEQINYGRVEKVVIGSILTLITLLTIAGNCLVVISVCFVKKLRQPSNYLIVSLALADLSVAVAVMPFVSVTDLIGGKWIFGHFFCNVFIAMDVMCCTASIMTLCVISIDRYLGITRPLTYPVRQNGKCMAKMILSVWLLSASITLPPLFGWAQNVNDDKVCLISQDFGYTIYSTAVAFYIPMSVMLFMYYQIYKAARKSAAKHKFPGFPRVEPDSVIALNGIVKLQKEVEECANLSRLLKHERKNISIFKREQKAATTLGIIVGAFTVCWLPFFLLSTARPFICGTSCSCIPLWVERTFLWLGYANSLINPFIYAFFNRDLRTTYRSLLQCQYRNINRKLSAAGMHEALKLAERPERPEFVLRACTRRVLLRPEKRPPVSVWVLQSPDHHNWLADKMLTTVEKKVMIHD
Chain of 5-hydroxytryptamine receptor 4 (Rattus norvegicus) (Q62758 whole entry): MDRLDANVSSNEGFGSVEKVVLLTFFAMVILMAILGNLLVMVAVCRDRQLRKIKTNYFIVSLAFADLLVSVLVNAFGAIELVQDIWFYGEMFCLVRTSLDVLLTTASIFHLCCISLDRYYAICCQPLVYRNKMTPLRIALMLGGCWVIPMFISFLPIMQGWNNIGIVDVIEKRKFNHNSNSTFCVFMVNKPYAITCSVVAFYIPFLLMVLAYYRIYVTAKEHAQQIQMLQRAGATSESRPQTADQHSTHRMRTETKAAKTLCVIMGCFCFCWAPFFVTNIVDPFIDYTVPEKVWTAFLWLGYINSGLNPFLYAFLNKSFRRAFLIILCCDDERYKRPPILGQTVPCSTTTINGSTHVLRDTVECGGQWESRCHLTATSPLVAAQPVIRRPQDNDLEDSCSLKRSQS
Chain of 5-hydroxytryptamine receptor 2B (P41595 whole entry): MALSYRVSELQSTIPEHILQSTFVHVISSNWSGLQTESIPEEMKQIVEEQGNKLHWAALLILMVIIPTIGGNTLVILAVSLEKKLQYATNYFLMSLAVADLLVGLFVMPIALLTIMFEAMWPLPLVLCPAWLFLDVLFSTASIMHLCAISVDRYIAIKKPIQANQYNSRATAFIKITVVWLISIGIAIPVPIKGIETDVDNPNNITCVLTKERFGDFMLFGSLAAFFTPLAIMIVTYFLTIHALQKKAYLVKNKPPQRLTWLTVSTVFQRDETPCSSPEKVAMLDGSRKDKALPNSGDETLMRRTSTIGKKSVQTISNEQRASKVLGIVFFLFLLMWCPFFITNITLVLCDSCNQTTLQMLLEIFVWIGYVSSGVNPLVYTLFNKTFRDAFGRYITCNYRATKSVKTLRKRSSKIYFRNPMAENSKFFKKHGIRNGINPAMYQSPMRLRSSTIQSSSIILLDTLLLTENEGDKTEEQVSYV
Chain of 5-hydroxytryptamine receptor 5A (P47898 whole entry): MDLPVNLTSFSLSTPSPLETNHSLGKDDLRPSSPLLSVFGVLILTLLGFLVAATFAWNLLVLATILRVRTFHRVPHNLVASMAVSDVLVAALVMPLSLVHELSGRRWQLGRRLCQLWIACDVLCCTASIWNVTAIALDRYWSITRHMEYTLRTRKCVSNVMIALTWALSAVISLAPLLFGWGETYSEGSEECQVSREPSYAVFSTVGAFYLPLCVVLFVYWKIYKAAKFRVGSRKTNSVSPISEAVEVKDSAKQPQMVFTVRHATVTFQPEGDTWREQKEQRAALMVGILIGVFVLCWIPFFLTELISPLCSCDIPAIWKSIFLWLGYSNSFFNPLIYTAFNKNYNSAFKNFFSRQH
Chain of 5-hydroxytryptamine receptor 6 (P50406 whole entry): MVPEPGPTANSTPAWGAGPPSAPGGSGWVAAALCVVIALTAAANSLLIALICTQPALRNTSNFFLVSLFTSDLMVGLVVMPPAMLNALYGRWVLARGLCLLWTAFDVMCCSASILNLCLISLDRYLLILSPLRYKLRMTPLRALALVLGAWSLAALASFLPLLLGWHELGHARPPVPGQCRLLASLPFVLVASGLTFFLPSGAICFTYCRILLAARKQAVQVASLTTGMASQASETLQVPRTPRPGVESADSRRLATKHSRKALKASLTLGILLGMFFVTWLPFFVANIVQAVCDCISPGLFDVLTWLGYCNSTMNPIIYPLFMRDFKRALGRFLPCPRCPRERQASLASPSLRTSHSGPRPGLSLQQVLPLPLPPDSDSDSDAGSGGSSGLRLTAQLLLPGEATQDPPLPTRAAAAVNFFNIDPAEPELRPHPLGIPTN
Chain of 5-hydroxytryptamine receptor 2A (P28223 whole entry): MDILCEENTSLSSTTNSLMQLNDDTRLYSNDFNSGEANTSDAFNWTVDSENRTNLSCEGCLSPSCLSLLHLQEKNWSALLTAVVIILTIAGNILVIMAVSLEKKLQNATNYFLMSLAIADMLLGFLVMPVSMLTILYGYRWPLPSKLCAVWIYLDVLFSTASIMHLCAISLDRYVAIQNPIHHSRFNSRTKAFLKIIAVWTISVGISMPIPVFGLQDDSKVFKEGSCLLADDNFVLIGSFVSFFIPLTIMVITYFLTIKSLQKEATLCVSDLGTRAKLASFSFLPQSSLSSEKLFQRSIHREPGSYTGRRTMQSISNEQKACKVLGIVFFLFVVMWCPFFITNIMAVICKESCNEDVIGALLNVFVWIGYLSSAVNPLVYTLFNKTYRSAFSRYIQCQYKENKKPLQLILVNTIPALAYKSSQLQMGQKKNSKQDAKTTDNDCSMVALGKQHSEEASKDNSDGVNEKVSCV
Chain of 5-hydroxytryptamine receptor 1E (P28566 whole entry): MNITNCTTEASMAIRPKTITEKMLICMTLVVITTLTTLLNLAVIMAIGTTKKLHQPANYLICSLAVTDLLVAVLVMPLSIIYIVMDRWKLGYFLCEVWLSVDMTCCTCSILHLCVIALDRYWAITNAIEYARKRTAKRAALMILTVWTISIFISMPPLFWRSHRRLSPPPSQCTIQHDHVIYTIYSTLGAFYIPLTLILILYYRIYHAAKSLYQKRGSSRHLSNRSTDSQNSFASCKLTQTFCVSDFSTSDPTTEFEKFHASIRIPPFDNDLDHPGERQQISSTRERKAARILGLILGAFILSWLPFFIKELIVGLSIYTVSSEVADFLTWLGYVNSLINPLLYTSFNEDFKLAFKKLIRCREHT

CCCN1CCC(COc2nc3c(C)cccc3c3ccccc23)CC1
inhibition [1]: 0%
inhibition [2]: 100%
Ki [3]: 100 nM

CCCN1CCC(COc2nc3c(I)cccc3c3ccccc23)CC1
Ki [4]: > 10000 nM
Ki [5]: > 10000 nM
Ki [6]: 162 nM
inhibition [1]: 0%
Ki [7]: 153 nM
Ki [8]: 772 nM
Ki [9]: > 10000 nM
Ki [10]: > 10000 nM
Ki [11]: 1310 nM
Ki [12]: 1.2 nM
inhibition [2]: 100%
Ki [13]: 5810 nM
Ki [3]: 13.5 nM
Ki [14]: > 10000 nM
Ki [15]: 1020 nM

CCCN1CCC(COc2nc3ccccc3c3cc(C)ccc23)CC1
inhibition [1]: 0%
inhibition [2]: 28%

CCCN1CCC(COc2nc3ccccc3c3cnccc23)CC1
inhibition [1]: 50%
Ki [16]: 403 nM
inhibition [2]: 100%
Ki [3]: 22.8 nM

CCCN1CCC(COc2nc3ccc(C)cc3c3ccccc23)CC1
Ki [3]: 246 nM

CCCN1CCC(COc2nc3ccccc3c3ccc(F)cc23)CC1
inhibition [1]: 4%
inhibition [2]: 90%
Ki [3]: 154 nM

CCCN1CCC(COc2nc3c(F)cccc3c3ncccc23)CC1
inhibition [1]: 98%
Ki [12]: 0.04 nM
inhibition [2]: 100%
pKb [17]: 10.6
Ki [3]: 2.2 nM

CCCN1CCC(COc2nc3ccccc3c3cccc(F)c23)CC1
Ki [3]: 21.6 nM

CCCN1CCC(COc2nc3cc(C)ccc3c3ccccc23)CC1
Ki [3]: 691 nM

Fc1cccc2c1nc(OCC1CCN(CCCc3ccc(I)cc3)CC1)c1cccnc12
Ki [4]: > 10000 nM
Ki [5]: 680 nM
Activity [18]: Active
Activity [19]: Active
Activity [20]: Active
Ki [6]: 340 nM
inhibition [1]: 94%
Ki [7]: 150 nM
Activity [21]: Active
Ki [8]: 400 nM
Ki [9]: > 10000 nM
Ki [11]: 410 nM
Ki [12]: 0.23 nM
inhibition [2]: 100%
Ki [13]: 1700 nM
Ki [3]: 2.5 nM
Ki [14]: > 10000 nM
Ki [15]: 810 nM

CCCN1CCC(COc2nc3ccccc3c3ccccc23)CC1
Ki [3]: 51.5 nM

CCCN1CCC(COc2nc3cc(Cl)ccc3c3ccccc23)CC1
inhibition [1]: 0%
inhibition [2]: 85%
